Reference: ChEMBL document CHEMBL4028913, “Discovery of Novel Potent VEGFR-2 Inhibitors Exerting Significant Antiproliferative Activity against Cancer Cell Lines” (J Med Chem, 2018)
Active and inactive are the calls of the source. The calls are words filed in the database; no cut-off is given here.

Columns and labels:
[1] = system: MDA-MB-468; test: Cytotoxicity against human MDA-MB-468 cells after 48 hrs by SRB assay; type: functional; settings: MDA-MB-468, 48 h
Summary of the method: (§1)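 NCI-60 panel; cells grown in RPMI 1640 with 5% FBS and 2 mM L-glutamine, plated at 5000–40 000 cells/well by doubling time, preincubated 24 h (37 °C, 5% CO2). Drug added at five concentrations, 1-log steps from 10−4 to 10−8 M, for 48 h. Fixed with TCA, stained with 0.4% SRB, absorbance read at 515 nm. Percent growth computed against time-zero and untreated controls; GI50, TGI and LC50 derived.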

[2] = system: SNB-75; test: Cytotoxicity against human SNB75 cells after 48 hrs by SRB assay; type: functional; settings: SNB-75, 48 h; summary of the method: as §1
[3] = system: OVCAR-8; test: Cytotoxicity against human OVCAR8 cells after 48 hrs by SRB assay; type: functional; settings: OVCAR-8, 48 h; summary of the method: as §1
[4] = system: ACHN; test: Cytotoxicity against human ACHN cells after 48 hrs by SRB assay; type: functional; summary of the method: as §1
[5] = molecular target: Tyrosine-protein kinase ABL1 (Homo sapiens) (UniProt P00519); settings: at 0.5 µM
[6] = organism: Homo sapiens; test: Inhibition of human PDGFR at 0.5 uM relative to control
[7] = system: MOLT-4; test: Cytotoxicity against human MOLT4 cells after 48 hrs by SRB assay; type: functional; settings: MOLT-4, 48 h; summary of the method: as §1
[8] = molecular target: Fibroblast growth factor receptor 3 (Homo sapiens) (UniProt P22607); test: Inhibition of human FGFR3 at 0.5 uM relative to control
Sequence of Fibroblast growth factor receptor 3 (Homo sapiens) (P22607 23-806 limits assumed): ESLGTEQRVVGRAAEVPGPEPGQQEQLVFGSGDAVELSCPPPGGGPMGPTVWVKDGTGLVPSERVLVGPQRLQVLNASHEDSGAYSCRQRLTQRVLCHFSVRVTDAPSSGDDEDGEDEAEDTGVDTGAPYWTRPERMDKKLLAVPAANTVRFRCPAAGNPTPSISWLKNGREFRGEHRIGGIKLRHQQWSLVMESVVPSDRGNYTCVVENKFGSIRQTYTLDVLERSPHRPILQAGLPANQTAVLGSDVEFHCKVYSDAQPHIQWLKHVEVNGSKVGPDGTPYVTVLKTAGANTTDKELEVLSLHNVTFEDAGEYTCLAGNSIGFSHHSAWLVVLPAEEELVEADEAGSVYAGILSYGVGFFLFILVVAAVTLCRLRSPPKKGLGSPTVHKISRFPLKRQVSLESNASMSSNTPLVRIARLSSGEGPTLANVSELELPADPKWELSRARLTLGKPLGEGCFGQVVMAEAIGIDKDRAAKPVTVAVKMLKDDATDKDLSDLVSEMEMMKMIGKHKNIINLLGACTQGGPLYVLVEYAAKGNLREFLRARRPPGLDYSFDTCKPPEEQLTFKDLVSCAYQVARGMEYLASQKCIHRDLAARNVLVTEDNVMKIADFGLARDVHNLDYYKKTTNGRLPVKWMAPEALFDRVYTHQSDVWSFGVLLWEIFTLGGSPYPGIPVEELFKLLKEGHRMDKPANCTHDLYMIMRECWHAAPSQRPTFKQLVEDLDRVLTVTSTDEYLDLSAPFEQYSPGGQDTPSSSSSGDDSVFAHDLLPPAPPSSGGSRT

[9] = system: NCI-H226; test: Cytotoxicity against human NCI-H226 cells after 48 hrs by SRB assay; type: functional; settings: NCI-H226, 48 h; summary of the method: as §1
[10] = system: CCRF-CEM; test: Cytotoxicity against human CCRF-CEM cells after 48 hrs by SRB assay; type: functional; summary of the method: as §1
[11] = system: Leukemia cell; test: Potency index, ratio of sorafenib GI50 to test compound GI50 for human leukemia cells; type: functional
Summary of the method: (§2)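 GI50 is the concentration giving 50% reduction in net protein increase relative to control. Potency index is the reference-drug GI50 divided by the test-compound GI50.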

[12] = molecular target: Mitogen-activated protein kinase kinase kinase kinase 5 (Homo sapiens) (UniProt Q9Y4K4); test: Inhibition of human KHS at 0.5 uM relative to control
Sequence of Mitogen-activated protein kinase kinase kinase kinase 5 (Homo sapiens) (Q9Y4K4 whole entry, looked up): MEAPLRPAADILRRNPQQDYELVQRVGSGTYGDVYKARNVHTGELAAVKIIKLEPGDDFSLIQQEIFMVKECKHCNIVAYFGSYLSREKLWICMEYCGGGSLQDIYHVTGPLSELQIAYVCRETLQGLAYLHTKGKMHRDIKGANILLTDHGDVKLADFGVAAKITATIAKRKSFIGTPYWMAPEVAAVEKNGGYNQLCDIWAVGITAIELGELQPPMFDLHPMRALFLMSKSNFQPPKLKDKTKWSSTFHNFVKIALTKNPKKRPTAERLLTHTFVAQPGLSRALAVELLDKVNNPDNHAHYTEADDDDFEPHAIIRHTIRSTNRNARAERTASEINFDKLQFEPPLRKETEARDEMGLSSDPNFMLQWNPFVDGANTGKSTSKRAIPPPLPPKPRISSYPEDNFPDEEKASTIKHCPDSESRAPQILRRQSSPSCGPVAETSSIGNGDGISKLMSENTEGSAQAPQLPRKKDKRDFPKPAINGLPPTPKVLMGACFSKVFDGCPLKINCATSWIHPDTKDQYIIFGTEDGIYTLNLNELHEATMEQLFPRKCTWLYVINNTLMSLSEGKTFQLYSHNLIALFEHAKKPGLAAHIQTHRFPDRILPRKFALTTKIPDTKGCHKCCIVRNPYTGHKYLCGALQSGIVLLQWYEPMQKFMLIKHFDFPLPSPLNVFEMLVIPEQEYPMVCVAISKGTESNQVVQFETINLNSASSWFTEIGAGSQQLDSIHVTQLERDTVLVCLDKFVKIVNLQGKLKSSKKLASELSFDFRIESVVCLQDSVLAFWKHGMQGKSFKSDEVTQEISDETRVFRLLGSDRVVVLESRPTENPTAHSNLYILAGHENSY

[13] = system: MCF7; test: Cytotoxicity against human MCF7 cells after 48 hrs by SRB assay; type: functional; settings: MCF7, 48 h; summary of the method: as §1
[14] = Potency index, ratio of sorafenib GI50 to test compound GI50 for human ovarian cancer cells; type: functional, Ovarian cancer cell; summary of the method: as §2
[15] = molecular target: Ephrin type-A receptor 8 (Homo sapiens) (UniProt P29322); test: Inhibition of human EPHA8 at 0.5 uM relative to control
Sequence of Ephrin type-A receptor 8 (Homo sapiens) (P29322 whole entry): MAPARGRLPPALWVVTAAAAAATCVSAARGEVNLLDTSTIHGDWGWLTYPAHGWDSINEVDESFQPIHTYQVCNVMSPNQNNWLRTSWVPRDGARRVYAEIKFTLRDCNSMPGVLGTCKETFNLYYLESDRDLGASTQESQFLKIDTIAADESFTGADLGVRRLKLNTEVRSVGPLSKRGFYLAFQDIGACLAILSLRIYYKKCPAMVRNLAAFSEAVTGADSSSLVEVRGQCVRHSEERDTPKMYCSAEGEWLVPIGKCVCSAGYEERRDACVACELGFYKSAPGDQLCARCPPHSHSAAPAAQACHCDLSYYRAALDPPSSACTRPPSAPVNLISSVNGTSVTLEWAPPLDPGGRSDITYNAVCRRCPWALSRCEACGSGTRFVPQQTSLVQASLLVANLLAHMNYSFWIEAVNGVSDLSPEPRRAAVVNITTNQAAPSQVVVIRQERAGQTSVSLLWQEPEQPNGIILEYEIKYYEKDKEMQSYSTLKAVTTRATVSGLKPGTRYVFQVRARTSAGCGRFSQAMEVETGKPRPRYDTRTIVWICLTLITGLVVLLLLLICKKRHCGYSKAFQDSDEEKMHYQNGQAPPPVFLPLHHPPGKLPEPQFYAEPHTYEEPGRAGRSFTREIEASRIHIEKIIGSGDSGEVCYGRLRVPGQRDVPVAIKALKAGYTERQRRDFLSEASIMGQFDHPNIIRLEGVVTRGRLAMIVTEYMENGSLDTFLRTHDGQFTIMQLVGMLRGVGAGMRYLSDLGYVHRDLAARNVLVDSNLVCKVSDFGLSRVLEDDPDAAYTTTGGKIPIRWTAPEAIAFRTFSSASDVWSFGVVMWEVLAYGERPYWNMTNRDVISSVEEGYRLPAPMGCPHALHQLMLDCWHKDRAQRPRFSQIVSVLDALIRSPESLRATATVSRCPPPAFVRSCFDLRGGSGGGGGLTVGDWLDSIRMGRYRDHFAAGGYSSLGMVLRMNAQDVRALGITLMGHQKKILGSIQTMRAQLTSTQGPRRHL

[16] = system: UO-31; test: Cytotoxicity against human UO31 cells after 48 hrs by SRB assay; type: functional; settings: UO-31, 48 h
Summary of the method: (§3)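 NCI-60 panel, five doses at 1-log steps from 10−4 to 10−8 M. Cells grown in RPMI 1640 with 5% FBS and 2 mM L-glutamine, seeded at 5000–40 000 cells/well and preincubated 24 h. Tz plates were TCA-fixed at drug addition. Drug exposure 48 h at 37 °C, then TCA fixation, 0.4% SRB stain and absorbance at 515 nm. GI50 taken from percent growth relative to Tz and control.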

[17] = system: HOP-92; test: Cytotoxicity against human HOP92 cells after 48 hrs by SRB assay; type: functional; settings: HOP-92, 48 h; summary of the method: as §1
[18] = Potency index, ratio of sorafenib GI50 to test compound GI50 for human breast cancer cells; type: functional, Breast cancer cell; summary of the method: as §2
[19] = system: UACC-62; test: Cytotoxicity against human UACC62 cells after 48 hrs by SRB assay; type: functional; settings: UACC-62, 48 h; summary of the method: as §3
[20] = system: NCI/ADR-RES; test: Cytotoxicity against human NCI-ADR-RES cells after 48 hrs by SRB assay; type: functional; summary of the method: as §1
[21] = Potency index, ratio of sorafenib GI50 to test compound GI50 for human renal cancer cells; type: functional, Renal cancer cell; summary of the method: as §2
[22] = molecular target: Fibroblast growth factor receptor 4 (Homo sapiens) (UniProt P22455); test: Inhibition of human FGFR4 at 0.5 uM relative to control
[23] = system: Melanoma cell; test: Potency index, ratio of sunitinib GI50 to test compound GI50 for human melanoma cells; type: functional; summary of the method: as §2
[24] = system: HCT-116; test: Cytotoxicity against human HCT116 cells after 48 hrs by SRB assay; type: functional; settings: HCT-116, 48 h; summary of the method: as §1
[25] = molecular target: Receptor-type tyrosine-protein kinase FLT3 (Homo sapiens) (UniProt P36888); test: Inhibition of human Flt3 at 0.5 uM relative to control
Sequence of Receptor-type tyrosine-protein kinase FLT3 (Homo sapiens) (P36888 whole entry): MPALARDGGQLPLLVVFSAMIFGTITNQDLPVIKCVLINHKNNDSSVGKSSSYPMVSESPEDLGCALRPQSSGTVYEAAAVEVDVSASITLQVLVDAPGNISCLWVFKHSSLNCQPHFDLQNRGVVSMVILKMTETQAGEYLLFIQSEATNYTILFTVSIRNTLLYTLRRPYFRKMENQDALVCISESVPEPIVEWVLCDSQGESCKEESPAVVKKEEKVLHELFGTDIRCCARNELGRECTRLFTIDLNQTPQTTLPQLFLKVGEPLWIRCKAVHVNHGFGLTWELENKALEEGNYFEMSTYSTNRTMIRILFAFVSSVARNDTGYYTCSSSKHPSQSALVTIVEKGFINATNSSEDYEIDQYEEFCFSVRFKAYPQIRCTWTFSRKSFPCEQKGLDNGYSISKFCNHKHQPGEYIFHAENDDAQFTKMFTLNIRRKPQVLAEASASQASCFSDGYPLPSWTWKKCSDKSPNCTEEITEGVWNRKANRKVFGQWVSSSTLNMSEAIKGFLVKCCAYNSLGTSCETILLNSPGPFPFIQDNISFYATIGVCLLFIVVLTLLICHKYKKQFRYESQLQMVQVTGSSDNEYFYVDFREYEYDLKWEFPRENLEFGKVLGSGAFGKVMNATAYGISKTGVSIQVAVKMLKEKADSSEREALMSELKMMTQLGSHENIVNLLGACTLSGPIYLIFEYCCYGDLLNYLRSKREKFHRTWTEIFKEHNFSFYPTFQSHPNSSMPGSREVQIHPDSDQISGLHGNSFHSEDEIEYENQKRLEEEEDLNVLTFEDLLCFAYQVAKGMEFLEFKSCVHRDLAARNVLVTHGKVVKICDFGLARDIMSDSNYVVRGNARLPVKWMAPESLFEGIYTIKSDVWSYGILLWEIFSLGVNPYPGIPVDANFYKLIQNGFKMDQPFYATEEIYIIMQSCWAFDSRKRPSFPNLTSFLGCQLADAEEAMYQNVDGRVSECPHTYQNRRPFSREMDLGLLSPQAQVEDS

[26] = system: U-251; test: Cytotoxicity against human U251 cells after 48 hrs by SRB assay; type: functional; settings: U-251, 48 h; summary of the method: as §3
[27] = system: A498; test: Cytotoxicity against human A498 cells after 48 hrs by SRB assay; type: functional; settings: A498, 48 h; summary of the method: as §1
[28] = molecular target: Vascular endothelial growth factor receptor 2 (Homo sapiens, UniProt P35968); test: Inhibition of VEGFR2 in human prostate cancer cells assessed as decrease in Akt activation at 10 uM relative to control
Sequence of Vascular endothelial growth factor receptor 2 (P35968 whole entry): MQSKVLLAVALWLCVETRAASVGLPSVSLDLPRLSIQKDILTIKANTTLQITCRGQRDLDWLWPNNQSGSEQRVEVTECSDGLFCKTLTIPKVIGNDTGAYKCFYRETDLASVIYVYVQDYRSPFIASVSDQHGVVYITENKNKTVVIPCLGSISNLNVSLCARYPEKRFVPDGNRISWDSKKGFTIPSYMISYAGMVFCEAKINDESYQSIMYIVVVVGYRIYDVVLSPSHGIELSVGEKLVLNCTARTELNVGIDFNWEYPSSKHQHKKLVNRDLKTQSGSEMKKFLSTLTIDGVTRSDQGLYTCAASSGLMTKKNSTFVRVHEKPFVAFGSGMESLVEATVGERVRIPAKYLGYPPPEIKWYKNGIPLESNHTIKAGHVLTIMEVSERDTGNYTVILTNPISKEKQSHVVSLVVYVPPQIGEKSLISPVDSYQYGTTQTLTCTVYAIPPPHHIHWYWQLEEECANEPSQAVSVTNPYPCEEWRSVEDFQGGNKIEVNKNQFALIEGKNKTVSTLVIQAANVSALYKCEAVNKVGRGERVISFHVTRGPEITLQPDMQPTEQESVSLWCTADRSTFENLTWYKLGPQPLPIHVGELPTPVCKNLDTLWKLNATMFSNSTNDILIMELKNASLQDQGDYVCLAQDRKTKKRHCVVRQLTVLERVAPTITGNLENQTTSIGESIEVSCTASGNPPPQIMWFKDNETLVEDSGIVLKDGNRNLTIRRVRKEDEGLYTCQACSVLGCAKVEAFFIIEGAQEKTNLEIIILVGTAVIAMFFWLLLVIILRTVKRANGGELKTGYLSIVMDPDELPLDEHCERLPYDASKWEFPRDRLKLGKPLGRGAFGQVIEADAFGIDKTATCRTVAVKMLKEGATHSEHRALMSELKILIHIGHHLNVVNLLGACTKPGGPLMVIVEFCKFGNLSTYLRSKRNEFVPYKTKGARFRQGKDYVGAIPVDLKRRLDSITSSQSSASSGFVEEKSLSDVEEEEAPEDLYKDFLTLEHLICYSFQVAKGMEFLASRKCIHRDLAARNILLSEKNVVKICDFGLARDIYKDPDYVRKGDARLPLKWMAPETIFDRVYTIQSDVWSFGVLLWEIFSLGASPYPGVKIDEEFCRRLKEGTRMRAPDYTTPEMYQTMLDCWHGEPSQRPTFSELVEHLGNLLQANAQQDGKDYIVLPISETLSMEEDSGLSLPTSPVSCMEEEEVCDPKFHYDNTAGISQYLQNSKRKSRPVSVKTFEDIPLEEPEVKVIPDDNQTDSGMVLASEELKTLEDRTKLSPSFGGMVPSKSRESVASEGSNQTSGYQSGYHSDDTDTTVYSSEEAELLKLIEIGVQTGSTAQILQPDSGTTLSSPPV

[29] = system: SNB-19; test: Cytotoxicity against human SNB19 cells after 48 hrs by SRB assay; type: functional; settings: SNB-19, 48 h; summary of the method: as §1
[30] = system: SK-OV-3; test: Cytotoxicity against human SKOV3 cells after 48 hrs by SRB assay; type: functional; settings: SK-OV-3, 48 h; summary of the method: as §1
[31] = system: RPMI-8226; test: Cytotoxicity against human RPMI8226 cells after 48 hrs by SRB assay; type: functional; settings: RPMI-8226, 48 h; summary of the method: as §1
[32] = read-out: LC50 (the source's name)

SMILES: COc1cc2ncnc(Oc3ccc(NC(=O)Nc4ccc(CN5CCOCC5)c(C(F)(F)F)c4)c4ccccc34)c2cc1OC
- GI50 [1]: 0.23 µM
- TGI [1]: 2.82 µM
- CC50 [1, 32]: 72.4 µM
- GI50 [2]: 1.05 µM
- TGI [2]: 13.8 µM
- CC50 [2, 32]: 38.9 µM
- GI50 [3]: 0.4 µM
- TGI [3]: 9.55 µM
- CC50 [3, 32]: > 100 µM
- GI50 [4]: 0.32 µM
- TGI [4]: 1.62 µM
- CC50 [4, 32]: 14.1 µM
- inhibition [5]: Active
- inhibition [6]: Active
- GI50 [7]: 0.19 µM
- TGI [7]: 1.82 µM
- CC50 [7, 32]: > 100 µM
- inhibition [8]: > 96%
- GI50 [9]: 0.07 µM
- TGI [9]: 13.8 µM
- CC50 [9, 32]: > 100 µM
- GI50 [10]: 1.17 µM
- TGI [10]: 40.7 µM
- CC50 [10, 32]: > 100 µM
- RatioGI50 [11]: 3.9 - 9.5
- inhibition [12]: Active
- GI50 [13]: 0.33 µM
- TGI [13]: 11 µM
- CC50 [13, 32]: > 100 µM
- RatioGI50 [14]: 3.9 - 9.5
- inhibition [15]: Active
- GI50 [16]: 0.2 µM
- TGI [16]: 10.2 µM
- CC50 [16, 32]: 38 µM
- GI50 [17]: 0.32 µM
- TGI [17]: 7.76 µM
- CC50 [17, 32]: 91.2 µM
- RatioGI50 [18]: 3.9 - 9.5
- GI50 [19]: 0.6 µM
- TGI [19]: 3.47 µM
- CC50 [19, 32]: 18.6 µM
- GI50 [20]: 0.76 µM
- TGI [20]: 58.9 µM
- CC50 [20, 32]: > 100 µM
- RatioGI50 [21]: 9.5
- inhibition [22]: > 96%
- RatioGI50 [23]: 1.1 - 3.7
- GI50 [24]: 0.79 µM
- TGI [24]: 2.57 µM
- CC50 [24, 32]: 7.08 µM
- inhibition [25]: Active
- GI50 [26]: 1.05 µM
- TGI [26]: 3.98 µM
- CC50 [26, 32]: 27.5 µM
- GI50 [27]: 0.05 µM
- TGI [27]: 0.52 µM
- CC50 [27, 32]: 30.9 µM
- inhibition [28]: < 20%
- GI50 [29]: 2.57 µM
- TGI [29]: 14.1 µM
- CC50 [29, 32]: 43.6 µM
- GI50 [30]: 0.23 µM
- TGI [30]: 0.95 µM
- CC50 [30, 32]: 37.1 µM
- GI50 [31]: 0.39 µM
- TGI [31]: 2.95 µM
- CC50 [31, 32]: > 100 µM
